Experimental data as given in ChEMBL document CHEMBL3352115, “Discovery of APD334: Design of a Clinical Stage Functional Antagonist of the Sphingosine-1-phosphate-1 Receptor” (ACS Med Chem Lett, 2014).
Activity calls are given as the source filed them. The rule behind the calls is not given here.

Experiments:
Rhesus monkey [1] = experiment: Reduction in peripheral lymphocyte count in orally dosed monkey measured after 24 hrs; assay type: ADME, organism-based; settings: Macaca mulatta
[2] = Protein binding in human plasma; assay type: ADME, cell-free; settings: read-out: PPB (converted)
[3] = Drug level in Sprague-Dawley rat plasma at 14.5 ug/hr/kg dosed as constant infusion measured after 48 hrs; assay type: ADME, organism-based; settings: iv
Procedure, shortened: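 Male Sprague–Dawley rats given constant infusion at 14.5 μg/h/kg for 48 h; brain and plasma concentrations measured at 48 h.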

Mus musculus [4] = experiment: Reduction in disease severity in C57Bl/6 mouse experimental autoimmune encephalomyelitis model of multiple sclerosis at 3 mg/kg dosed once daily beginning on day 18 and continued to day 37; assay type: functional, organism-based; set-up: dose 3 mg/kg
Procedure, shortened: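 Female C57Bl/6 mice with MOG35–55-induced EAE; once-daily treatment started day 18 after severe disease onset and continued to day 37; vehicle 0.5% methylcellulose; clinical scoring.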

Mus musculus [5] = experiment: Reduction in lymphocyte infiltration in C57Bl/6 mouse experimental autoimmune encephalomyelitis model of multiple sclerosis at 3 mg/kg dosed once daily beginning on day 18 and continued to day 37 by immunofluorescent staining method; assay type: functional, organism-based; set-up: dose 3 mg/kg
Procedure, shortened: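 Therapeutic EAE in female C57Bl/6 mice, dosing from day 18; spinal cord and brain collected day 37; cerebellum sections immunostained for CD45 and CD3 with DAPI counterstain; inflammatory foci and infiltrating lymphocytes assessed.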

Rattus norvegicus [6] = experiment: Reduction in ankle diameter in Lewis rat collagen-induced arthritis model at 1 mg/kg, po qd measured on day 17 (reference value: +/- inches); assay type: functional
Procedure, shortened: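 Female Lewis rats with collagen-induced arthritis, prophylactic daily oral dosing; ankle diameter (inches) and body weight recorded at day 17 end point; mean ± SEM.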

Rattus norvegicus [7] = experiment: Induction of body weight regain in Lewis rat collagen-induced arthritis model at 1 mg/kg, po qd measured on day 17 (reference value: 160.3 +/- 2.3 g); assay type: functional
Rattus norvegicus [8] = experiment: Improvement histological parameters of knee and ankles in Lewis rat collagen-induced arthritis model at 3 mg/kg, po qd measured on day 17; assay type: functional, organism-based; set-up: dose 3 mg/kg
Cytochrome P450 3A4 = Cytochrome P450 3A4 (Homo sapiens, UniProt P08684); experiment: Inhibition of CYP3A4 (unknown origin); assay type: ADME
Cytochrome P450 3A4, sequence (P08684 whole entry): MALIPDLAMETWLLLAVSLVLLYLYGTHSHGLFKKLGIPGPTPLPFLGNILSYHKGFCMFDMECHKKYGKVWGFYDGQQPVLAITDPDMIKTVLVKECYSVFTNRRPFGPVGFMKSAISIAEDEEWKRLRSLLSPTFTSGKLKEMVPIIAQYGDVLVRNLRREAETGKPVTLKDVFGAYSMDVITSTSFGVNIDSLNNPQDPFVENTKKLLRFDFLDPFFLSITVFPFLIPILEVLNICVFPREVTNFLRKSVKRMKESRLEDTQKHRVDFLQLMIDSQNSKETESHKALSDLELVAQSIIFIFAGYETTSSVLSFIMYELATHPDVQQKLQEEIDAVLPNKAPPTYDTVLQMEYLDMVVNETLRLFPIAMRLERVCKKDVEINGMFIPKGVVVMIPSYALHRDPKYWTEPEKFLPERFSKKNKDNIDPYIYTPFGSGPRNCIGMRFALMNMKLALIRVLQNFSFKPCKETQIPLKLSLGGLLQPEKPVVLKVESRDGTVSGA

Cytochrome P450 2D6 = Cytochrome P450 2D6 (Homo sapiens, UniProt P10635); experiment: Inhibition of CYP2D6 (unknown origin); assay type: ADME
Cytochrome P450 2D6, sequence (P10635 whole entry): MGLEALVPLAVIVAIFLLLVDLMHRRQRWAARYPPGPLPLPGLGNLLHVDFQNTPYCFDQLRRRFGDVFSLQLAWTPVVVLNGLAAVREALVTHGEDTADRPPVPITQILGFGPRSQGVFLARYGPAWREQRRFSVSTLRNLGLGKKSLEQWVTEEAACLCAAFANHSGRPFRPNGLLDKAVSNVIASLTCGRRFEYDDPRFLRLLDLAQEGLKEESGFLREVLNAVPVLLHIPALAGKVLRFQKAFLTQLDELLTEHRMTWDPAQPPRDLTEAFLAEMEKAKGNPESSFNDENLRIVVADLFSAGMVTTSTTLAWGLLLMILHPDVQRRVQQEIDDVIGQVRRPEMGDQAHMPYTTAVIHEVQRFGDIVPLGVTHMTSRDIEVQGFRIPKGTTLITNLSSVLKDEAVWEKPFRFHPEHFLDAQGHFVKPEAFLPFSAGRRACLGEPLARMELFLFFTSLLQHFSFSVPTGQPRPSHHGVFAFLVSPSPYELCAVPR

Adenosine receptor A3 = Adenosine receptor A3 (Homo sapiens, UniProt P0DMS8); experiment: Binding affinity to human adenosine A3 receptor
Adenosine receptor A3, sequence (P0DMS8 whole entry): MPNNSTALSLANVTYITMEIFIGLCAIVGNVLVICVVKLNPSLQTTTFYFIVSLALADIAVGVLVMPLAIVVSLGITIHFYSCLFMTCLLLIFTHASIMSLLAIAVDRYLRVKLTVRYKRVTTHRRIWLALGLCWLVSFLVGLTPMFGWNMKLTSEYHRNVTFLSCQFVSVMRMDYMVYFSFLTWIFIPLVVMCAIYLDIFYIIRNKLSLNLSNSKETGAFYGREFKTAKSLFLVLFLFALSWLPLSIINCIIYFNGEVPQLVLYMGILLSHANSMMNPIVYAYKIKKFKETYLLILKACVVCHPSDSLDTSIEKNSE

[9] = Activation of Inward rectifier potassium channel in human atrial myocytes; assay type: cell-based; settings: Cardiac atrium
Procedure, shortened: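 In vitro activation of the inward-rectifying potassium channel (IKACh) in human atrial myocytes, run alongside S1P as reference agonist; potency expressed as EC50.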

Salmonella typhimurium = experiment: Genotoxicity in Salmonella typhimurium in presence of rat liver S9 fraction by Ames bacterial reverse mutation assay; assay type: toxicity, organism-based; settings: salmonella enterica subsp. enterica serovar typhimurium
Canis familiaris [10] = experiment: Effect on heart rate in telemeterized dog up to 40 mg/kg; assay type: ADME, organism-based, Canis lupus familiaris; set-up: dose 40 mg/kg; settings: in vivo
Procedure, shortened: (§1)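 Telemeterized dogs dosed at levels up to 40 mg/kg; pulse pressure, heart rate, body temperature and ECG parameters monitored.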

Canis familiaris [11] = experiment: Effect on body temperature in telemeterized dog up to 40 mg/kg; assay type: ADME, organism-based, Canis lupus familiaris; set-up: dose 40 mg/kg; settings: in vivo; procedure, shortened: as §1
Rattus norvegicus [12] = experiment: Effect on neurobehaviour in Sprague-Dawley rat up to 350 mg/kg; assay type: ADME, organism-based; set-up: dose 350 mg/kg; settings: in vivo
Procedure, shortened: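 CNS (neurobehavioral) and respiratory safety studies in SD rats, doses up to 350 mg/kg.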

Rattus norvegicus [13] = experiment: Toxicity in Sprague-Dawley rat assessed as induction of CNS clinical changes at 1000 mg/kg during 14 day repeat dose study; assay type: organism-based, Central nervous system; set-up: dose 1000 mg/kg; settings: in vivo, 336 h
Procedure, shortened: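 14-day repeat-dose rat toxicity study with dose groups of 30, 100, 300 and 1000 mg/kg; animals monitored for tolerability, mortality and CNS clinical signs.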

[14] = Cmax in Sprague-Dawley rat at 300 mg/kg; assay type: ADME, organism-based; set-up: dose 300 mg/kg; settings: in vivo
Procedure, shortened: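 Sprague–Dawley rats dosed at 300 and 1000 mg/kg in a separate dose-proportionality exposure study; Cmax determined.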

Rattus norvegicus [15] = experiment: Effect on liver function in Sprague-Dawley rat at 30 to 1000 mg/kg; assay type: ADME, organism-based; set-up: dose 30-1000 mg/kg; settings: in vivo
[16] = biological target: T1, Sphingosine 1-phosphate receptor 1 (Homo sapiens, UniProt P21453); experiment: Agonist activity at human S1P1 receptor assessed as cAMP accumulation by HTRF assay; assay type: functional
T1 sequence (P21453 whole entry): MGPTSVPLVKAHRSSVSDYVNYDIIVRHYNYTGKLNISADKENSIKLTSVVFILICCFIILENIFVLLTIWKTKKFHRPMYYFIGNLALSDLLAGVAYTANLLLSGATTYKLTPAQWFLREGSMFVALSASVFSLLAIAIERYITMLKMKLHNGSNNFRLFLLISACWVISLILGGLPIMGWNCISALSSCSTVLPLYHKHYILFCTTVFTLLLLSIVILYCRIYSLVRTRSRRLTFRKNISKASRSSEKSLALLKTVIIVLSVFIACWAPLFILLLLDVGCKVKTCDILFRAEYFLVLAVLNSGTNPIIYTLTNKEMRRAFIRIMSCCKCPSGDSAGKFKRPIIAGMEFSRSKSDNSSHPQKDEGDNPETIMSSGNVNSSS
Procedure, shortened: (§2)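 HTRF cyclase (cAMP) functional assay at S1P1 of each species; EC50 taken as mean of three or more replicates; efficacy given as % agonism relative to S1P.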

[17] = biological target: T1, Sphingosine 1-phosphate receptor 1; experiment: Agonist activity at human S1P1 receptor assessed as cAMP accumulation by HTRF assay relative to S1P; assay type: functional; procedure, shortened: as §2
[18] = Half life in human liver microsomes; assay type: ADME
Procedure, shortened: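 Stability on incubation with liver microsomes of each species; half-life reported.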

[19] = Cmax in rat at 1 mg/kg equivalent, po; assay type: ADME, organism-based; set-up: dose 1 mg/kg, route oral; settings: in vivo
Procedure, shortened: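 SD rat given L-arginine salt orally as a solution in sterile water, 1.0 mg/kg free-acid equivalent; Cmax measured.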

[20] = biological target: T1, Sphingosine 1-phosphate receptor 1; experiment: Induction of internalization of HA-tagged human S1P1 receptor expressed in CHO cells; assay type: cell-based
Procedure, shortened: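 CHO cells expressing HA-tagged human S1P1; receptor internalization measured, IC50 derived.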

[21] = biological target: Sphingosine-1-phosphate receptor 1 (Canis lupus familiaris, UniProt W5VNF7); experiment: Agonist activity at dog S1P1 receptor assessed as cAMP accumulation by HTRF assay; assay type: functional; procedure, shortened: as §2
Sphingosine-1-phosphate receptor 1, sequence (W5VNF7 whole entry): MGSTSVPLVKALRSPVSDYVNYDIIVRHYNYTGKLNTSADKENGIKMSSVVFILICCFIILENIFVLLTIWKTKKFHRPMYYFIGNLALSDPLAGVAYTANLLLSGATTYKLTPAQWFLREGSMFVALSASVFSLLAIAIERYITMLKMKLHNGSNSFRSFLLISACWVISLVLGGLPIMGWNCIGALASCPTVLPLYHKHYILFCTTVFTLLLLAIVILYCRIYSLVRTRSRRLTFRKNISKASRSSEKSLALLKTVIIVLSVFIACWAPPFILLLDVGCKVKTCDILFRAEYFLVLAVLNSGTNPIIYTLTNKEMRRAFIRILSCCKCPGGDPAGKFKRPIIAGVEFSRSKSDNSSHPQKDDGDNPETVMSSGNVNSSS

[22] = biological target: Sphingosine 1-phosphate receptor 4 (Homo sapiens) (UniProt O95977); experiment: Agonist activity at human S1P4 receptor by beta-arrestin recruitment assay relative to S1P
Sphingosine 1-phosphate receptor 4 (Homo sapiens), sequence (O95977 whole entry): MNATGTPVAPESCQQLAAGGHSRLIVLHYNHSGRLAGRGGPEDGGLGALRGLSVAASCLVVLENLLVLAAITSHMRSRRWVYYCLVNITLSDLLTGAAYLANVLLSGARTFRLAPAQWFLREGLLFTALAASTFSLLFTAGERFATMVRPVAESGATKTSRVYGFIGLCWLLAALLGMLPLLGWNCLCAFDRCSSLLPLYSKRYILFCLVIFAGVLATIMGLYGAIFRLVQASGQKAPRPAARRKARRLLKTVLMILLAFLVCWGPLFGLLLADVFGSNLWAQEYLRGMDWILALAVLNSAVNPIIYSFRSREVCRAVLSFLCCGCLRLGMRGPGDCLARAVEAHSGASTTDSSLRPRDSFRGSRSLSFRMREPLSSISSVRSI

[23] = Systemic clearance in rat at 1 mg/kg, iv; assay type: ADME, organism-based; set-up: dose 1 mg/kg, route intravenous; settings: in vivo
[24] = Systemic clearance in monkey at 1 mg/kg, iv; assay type: ADME, organism-based, Macaca mulatta; set-up: dose 1 mg/kg, route intravenous; settings: rhesus monkey, in vivo
Canis familiaris [25] = experiment: Systemic clearance in dog at 1 mg/kg, iv relative to liver blood flow; assay type: ADME, organism-based, Canis lupus familiaris; set-up: dose 1 mg/kg, route intravenous; settings: in vivo
Rhesus monkey [26] = experiment: Systemic clearance in monkey at 1 mg/kg, iv relative to liver blood flow; assay type: ADME, organism-based, Macaca mulatta; set-up: dose 1 mg/kg, route intravenous; settings: in vivo
[27] = Volume of distribution at steady state in dog at 1 mg/kg, iv; assay type: ADME, organism-based, Canis lupus familiaris; set-up: dose 1 mg/kg, route intravenous; settings: in vivo, read-out: Vdss
[28] = Volume of distribution at steady state in monkey at 1 mg/kg, iv; assay type: ADME, organism-based, Macaca mulatta; set-up: dose 1 mg/kg, route intravenous; settings: rhesus monkey, in vivo, read-out: Vdss
[29] = Cmax in dog at 1 mg/kg, iv or 3 mg/kg, po; assay type: ADME, organism-based, Canis lupus familiaris; settings: in vivo
Procedure, shortened: (§3)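 Preclinical iv/po PK; amorphous free acid dosed orally as a suspension in 0.5% methyl cellulose; clearance and Vss from intravenous administration.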

[30] = Cmax in monkey at 1 mg/kg, iv or 3 mg/kg, po; assay type: ADME, organism-based, Macaca mulatta; settings: rhesus monkey, in vivo; procedure, shortened: as §3
[31] = AUC (0 to infinity) in rat at 1 mg/kg, iv or 1 mg/kg, po; assay type: ADME, organism-based; settings: plasma; procedure, shortened: as §3
[32] = AUC (0 to infinity) in dog at 1 mg/kg, iv or 3 mg/kg, po; assay type: ADME, organism-based, Canis lupus familiaris; settings: plasma; procedure, shortened: as §3
[33] = AUC (0 to infinity) in monkey at 1 mg/kg, iv or 3 mg/kg, po; assay type: ADME, organism-based, Macaca mulatta; settings: rhesus monkey, plasma; procedure, shortened: as §3
[34] = Elimination half life in mouse at 1 mg/kg, po; assay type: ADME, organism-based; set-up: dose 1 mg/kg, route oral; settings: in vivo, read-out: beta t1/2 (converted); procedure, shortened: as §3
[35] = Elimination half life in rat at 1 mg/kg, po; assay type: ADME, organism-based; set-up: dose 1 mg/kg, route oral; settings: in vivo, read-out: beta t1/2 (converted); procedure, shortened: as §3
[36] = Oral bioavailability in dog at 3 mg/kg; assay type: ADME, organism-based, Canis lupus familiaris; settings: in vivo
[37] = Oral bioavailability in monkey at 3 mg/kg; assay type: ADME, organism-based, Macaca mulatta; settings: rhesus monkey, in vivo

## O=C(O)C[C@H]1CCc2c1[nH]c1ccc(OCc3ccc(C4CCCC4)c(C(F)(F)F)c3)cc21 [ETRASIMOD]
Rhesus monkey [1]
  IC50: 98 nM
[2]
  fraction unbound: 0.022
[3]
  concentration at 48 h: 0.11 µM
Mus musculus [4]
  Activity: Active
Mus musculus [5]
  Activity: Active
Rattus norvegicus [6]
  Activity: 0.2803 inches
Rattus norvegicus [7]
  Activity: 178.6 g
Rattus norvegicus [8]
  Activity: Active
Cytochrome P450 3A4
  IC50: > 50000 nM
Cytochrome P450 2D6
  IC50: > 50000 nM
Adenosine receptor A3
  IC50: 3300 nM
[9]
  EC50: 29.9 nM
Salmonella typhimurium
  Activity: Non-toxic
Canis familiaris [10]
  Activity: Non-toxic
Canis familiaris [11]
  Activity: Non-toxic
Rattus norvegicus [12]
  Activity: Non-toxic
Rattus norvegicus [13]
  Activity: Toxic
[14]
  Cmax: 136 µM
Rattus norvegicus [15]
  Activity: Non-toxic
[16]
  EC50: 0.04 nM
[17]
  Emax: 102%
[18]
  half-life: > 1 h
[19]
  Cmax: 361 ng/mL
[20]
  IC50: 1.88 nM
[21]
  EC50: 0.34 nM
[22]
  Emax: 63%
[23]
  clearance: 2.42 mL/min/kg
[24]
  clearance: 0.947 mL/min/kg
Canis familiaris [25]
  CL: 0.746%
Rhesus monkey [26]
  CL: 2.23%
[27]
  Vd: 0.609 L/kg
[28]
  Vd: 0.411 L/kg
[29]
  Cmax: 3710 ng/mL
[30]
  Cmax: 2870 ng/mL
[31]
  AUC(0-inf): 3790 ng·h/mL
[32]
  AUC(0-inf): 164000 ng·h/mL
[33]
  AUC(0-inf): 23100 ng·h/mL
[34]
  half-life: 12.3 h
[35]
  half-life: 9.64 h
[36]
  bioavailability: 73.2%
[37]
  bioavailability: 43.8%
